Measured values taken from ChEMBL document CHEMBL1123206, “5-(Alkylsulfonyl)salicylanilides as potential dental antiplaque agents” (J Med Chem, 1986).
Values after ≈ are worked out from the molar mass of the structure shown. Active and inactive are the calls of the source. No cut-off for these calls is given here.

Tests used:
[1] = tested on: Actinomyces viscosus; assay: Minimum inhibitory concentration against Actinomyces viscosus; assay type: functional
Procedure, shortened: (§1)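 Tube dilution in trypticase soy broth, threefold dilutions from 1000 to 0.1 μg/mL. Stocks were 1 mg/100 μL in EtOH or Me₂SO. The inoculum was 50 μL of 10⁸ cfu/mL log-phase A. viscosus M100-2000, incubated aerobically at 37 °C. MIC was read visually at 24 h.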

[2] = tested on: Actinomyces viscosus; assay: Compound was tested against Actinomyces viscosus; assay type: functional
[3] = Dissociation constant of the compound; assay type: physicochemical
Procedure, shortened: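 Spectroscopic pKa in 0.01 M phosphate buffers without cosolvent, below 10⁻⁴ M. Only pH values giving >60% ionization were used. The analytical wavelength was the longest λmax at pH 12 (260–370 nm). The value is the average of triplicate determinations.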

[4] = Partition coefficient (logP); assay type: physicochemical; conditions: octanol/water
Procedure, shortened: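 log P calculated, not measured: 3.27 for salicylanilide plus π of the 4'-substituent plus π of R' (phenolic hydrophobicity substituent constants).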

[5] = Partition coefficient (logD); assay type: physicochemical; conditions: octanol/water
Procedure, shortened: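 logD calculated at pH 7.2 as log D = log P + log[1/(1 + 10^(pH−pKa))], using the calculated log P and spectroscopic pKa.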

[6] = tested on: Actinomyces viscosus; assay: Minimum inhibitory concentration against Actinomyces viscosus M100-2000; NE is Not Effective; assay type: functional, organism-based; procedure, shortened: as §1
[7] = tested on: Actinomyces viscosus; assay: Compound was tested for it's inhibitory activity against Actinomyces viscosus M100-2000; assay type: functional, organism-based
[8] = tested on: Streptococcus mutans; assay: The compound was tested for it's inhibitory activity against Streptococcus mutans; assay type: functional, organism-based
[9] = tested on: Streptococcus mutans; assay: Maximum percentage inhibition against Streptococcus mutans at a concentration of 0.2% w/v; assay type: functional
Procedure, shortened: (§2)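 Bovine enamel slabs (4 × 8 mm) were autoclaved in PBS pH 7.5, coated with human saliva (1 h, 37 °C), dipped in drug solution at the stated w/v for 2 min, then rinsed. They were incubated 24 h at 37 °C in 1% sucrose-supplemented medium inoculated with the plaque-forming organism. Tooth-adherent, glass-adherent and nonadherent fractions were read by OD540. Water-dipped slabs served as controls. Run in triplicate.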

[10] = tested on: Actinomyces viscosus; assay: Maximum percentage inhibition against Actinomyces viscosus M-100-2000 at a concentration of 0.2% w/v
[11] = tested on: Actinomyces viscosus; assay: Maximum percentage inhibition against Actinomyces viscosus 6715-13WT at a concentration of 0.1% w/v; assay type: functional; conditions: in the assay text read “M-100-2000” for “6715-13WT”; procedure, shortened: as §2
[12] = tested on: Streptococcus mutans; assay: Maximum percentage inhibition against Streptococcus mutans at a concentration of 0.1% w/v; assay type: functional; procedure, shortened: as §2

Row | Structure (SMILES) | MIC [1] [µg/mL] | Log 1/MIC [2] | pKa [3] | logP [4] | logD [5] | also measured
1 | CCCCCCCCS(=O)(=O)c1ccc(O)c(C(=O)Nc2ccc(C(F)(F)F)cc2)c1 | 0.5 (≈ 1.09 µM) | 5.96 | 6.2 | 6.3 | 5.26 | 
2 | CCCCCCCCCCCCCCS(=O)(=O)c1ccc(O)c(C(=O)Nc2cccc(C(F)(F)F)c2)c1 |  |  |  |  |  | MIC [6]: inactive
3 | CCCCS(=O)(=O)c1ccc(O)c(C(=O)Nc2ccc(Br)cc2)c1 | 20 (≈ 48.5 µM) | 4.31 | 5.2 | 4.12 | 2.48 | 
4 | CCCCCCCCCCS(=O)(=O)c1ccc(O)c(C(=O)Nc2ccc(C(F)(F)F)cc2)c1 | 0.1 (≈ 0.206 µM) | 6.69 | 6.2 | 7.38 | 6.34 | IC50 [7]: 90 µM; IC50 [8]: 1900 µM; inhibition at 0.2 % strength [9]: 76%; inhibition at 0.2 % strength [10]: 95%
5 | CCCCCCS(=O)(=O)c1ccc(O)c(C(=O)Nc2ccc(C(F)(F)F)cc2)c1 | 5 (≈ 11.6 µM) | 4.94 | 6.2 | 5.22 | 4.18 | 
6 | CCCCCCCCCCCCS(=O)(=O)c1ccc(O)c(C(=O)Nc2cccc(C(F)(F)F)c2)c1 | 0.1 (≈ 0.195 µM) |  |  |  |  | 
7 | CCCCCCCCCCCCS(=O)(=O)c1ccc(O)c(C(=O)Nc2ccc(Br)cc2)c1 | 0.5 (≈ 0.953 µM) | 6.02 | 5.2 | 8.44 | 6.49 | 
8 | CCCCCCS(=O)(=O)c1ccc(O)c(C(=O)Nc2ccc(Br)cc2)c1 | 5 (≈ 11.4 µM) | 4.94 | 5.2 | 5.2 | 3.2 | 
9 | CCCCCCCCCCS(=O)(=O)c1ccc(O)c(C(=O)Nc2ccc(Br)cc2)c1 | 0.5 (≈ 1.01 µM) | 6 | 5.2 | 7.36 | 5.36 | 
10 | CS(=O)(=O)c1ccc(O)c(C(=O)Nc2ccc(Br)cc2)c1 | ≥ 1000 |  |  |  |  | 
11 | CS(=O)(=O)c1ccc(O)c(C(=O)Nc2ccccc2)c1 | ≥ 1000 |  |  |  |  | 
12 | CCCCS(=O)(=O)c1ccc(O)c(C(=O)Nc2ccc(C(F)(F)F)cc2)c1 | 20 (≈ 49.8 µM) | 4.31 | 6.2 | 4.14 | 3.1 | 
13 | CCCCCCCCCCCCS(=O)(=O)c1ccc(O)c(C(=O)Nc2ccc([N+](=O)[O-])cc2)c1 | 0.5 (≈ 1.02 µM) |  |  |  |  | 
14 | CS(=O)(=O)c1ccc(O)c(C(=O)Nc2ccc(C(F)(F)F)cc2)c1 | 1000 (≈ 2780 µM) | 2.56 | 6.2 | 2.52 | 1.48 | 
15 | CCCCCCCCCCCCS(=O)(=O)c1ccc(O)c(C(=O)Nc2ccc(C#N)cc2)c1 | 1 (≈ 2.12 µM) |  |  |  |  | 
16 | CCCCCCCCS(=O)(=O)c1ccc(O)c(C(=O)Nc2ccc([N+](=O)[O-])cc2)c1 | 1 (≈ 2.3 µM) |  |  |  |  | 
17 | CCCCCCCCCCS(=O)(=O)c1ccc(O)c(C(=O)Nc2cccc(C(F)(F)F)c2)c1 | 0.5 (≈ 1.03 µM) |  |  |  |  | IC50 [7]: 680 µM; inhibition at 0.1 % strength [11]: 83%; IC50 [8]: 2300 µM; inhibition at 0.1 % strength [12]: 47%
18 | CCCCCCCCCCCCCCS(=O)(=O)c1ccc(O)c(C(=O)Nc2ccc([N+](=O)[O-])cc2)c1 | 0.5 (≈ 0.964 µM) |  |  |  |  | 
19 | CCCCCCCCCCCCS(=O)(=O)c1ccc(O)c(C(=O)Nc2ccc(OC)cc2)c1 | 1000 (≈ 2100 µM) |  |  |  |  | 
20 | CCCCCCCCCCCCS(=O)(=O)c1ccc(O)c(C(=O)Nc2ccc(C(F)(F)F)cc2)c1 | 0.05 (≈ 0.0973 µM) | 7.01 | 6.2 | 8.46 | 7.42 | 
21 | CCCCCCCCCCCCCCS(=O)(=O)c1ccc(O)c(C(=O)Nc2ccc(C(F)(F)F)cc2)c1 |  |  |  |  |  | MIC [6]: inactive
22 | CCCCCCCCCCS(=O)(=O)c1ccc(O)c(C(=O)Nc2ccc([N+](=O)[O-])cc2)c1 | 0.5 (≈ 1.08 µM) |  |  |  |  | IC50 [7]: 230 µM; IC50 [8]: 190 µM; inhibition at 0.2 % strength [9]: 80%; inhibition at 0.2 % strength [10]: 93%
23 | O=C(Nc1ccc(Br)cc1)c1cc(Br)cc(Br)c1O [TRIBROMSALAN] | 0.5 (≈ 1.11 µM) |  |  |  |  | IC50 [7]: 880 µM; IC50 [8]: 1200 µM; inhibition at 0.2 % strength [9]: 46%; inhibition at 0.2 % strength [10]: 53%
